Values after ≈ are worked out from the molar mass of the structure shown.
What was measured:
[1] = tested on: Aspergillus fumigatus; experiment: Antifungal activity against Aspergillus fumigatus ATCC 96918 by twofold broth dilution method; assay type: functional
Method in brief: (§1)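 Two-fold broth dilution in 96-well micro-test plates, following NCCLS recommendations. Enoxacin and Chloromycin served as positive controls for bacteria, and Fluconazole for fungi. The read-out is the MIC in µg/mL.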

[2] = tested on: Bacillus subtilis; experiment: Antimicrobial activity against Bacillus subtilis ATCC 6633 by twofold broth dilution method; assay type: functional; method in brief: as §1
[3] = tested on: Staphylococcus aureus; experiment: Antimicrobial activity against Staphylococcus aureus ATCC 25923 by twofold broth dilution method; assay type: functional; method in brief: as §1
[4] = tested on: Staphylococcus aureus; experiment: Antimicrobial activity against methicillin-resistant Staphylococcus aureus N 315 by twofold broth dilution method; assay type: functional
Method in brief: (§2)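 Antibacterial MIC, determined by two-fold serial broth dilution following the NCCLS-recommended method. Clinical antimicrobial drugs were run alongside as positive controls.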

[5] = tested on: Micrococcus luteus; experiment: Antimicrobial activity against Micrococcus luteus ATCC 4698 by twofold broth dilution method; assay type: functional; method in brief: as §1
[6] = tested on: Saccharomyces cerevisiae; experiment: Antifungal activity against Saccharomyces cerevisiae ATCC 9763 by twofold broth dilution method; assay type: functional; method in brief: as §1
[7] = tested on: Candida albicans; experiment: Antifungal activity against Candida albicans ATCC 76615 by twofold broth dilution method; assay type: functional; method in brief: as §1
[8] = tested on: Salmonella typhi; experiment: Antimicrobial activity against Salmonella typhi ATCC 9484 by twofold broth dilution method; assay type: functional, Salmonella enterica subsp. enterica serovar Typhi; conditions: Salmonella enterica; method in brief: as §2
[9] = tested on: Shigella dysenteriae; experiment: Antimicrobial activity against Shigella dysenteriae ATCC 49550 by twofold broth dilution method; assay type: functional; method in brief: as §2
[10] = tested on: Proteus vulgaris; experiment: Antimicrobial activity against Proteus vulgaris ATCC 6896 by twofold broth dilution method; assay type: functional; method in brief: as §1
[11] = tested on: Escherichia coli; experiment: Antimicrobial activity against Escherichia coli ATCC 25922 by twofold broth dilution method; assay type: functional; method in brief: as §1

| Structure (SMILES) | MIC [1] [µg/mL] | MIC [2] [µg/mL] | MIC [3] [µg/mL] | MIC [4] [µg/mL] | MIC [5] [µg/mL] | MIC [6] [µg/mL] | MIC [7] [µg/mL] | MIC [8] [µg/mL] | MIC [9] [µg/mL] | MIC [10] [µg/mL] | MIC [11] [µg/mL] |
| --- | --- | --- | --- | --- | --- | --- | --- | --- | --- | --- | --- |
| Cc1cc(=O)oc2cc(OCCCCCCn3cncn3)cc(OCCCCCCn3cncn3)c12 | 32 (≈ 64.7 µM) | 4 (≈ 8.09 µM) | 8 (≈ 16.2 µM) | 16 (≈ 32.3 µM) | 8 (≈ 16.2 µM) | 4 (≈ 8.09 µM) | 4 (≈ 8.09 µM) | 16 (≈ 32.3 µM) | 8 (≈ 16.2 µM) | 8 (≈ 16.2 µM) | 8 (≈ 16.2 µM) |
| Cc1cc(=O)oc2cc(OCc3ccc(Cn4cncn4)cc3)cc(OCc3ccc(Cn4cncn4)cc3)c12 | 64 (≈ 120 µM) | 64 (≈ 120 µM) | 32 (≈ 59.9 µM) | 64 (≈ 120 µM) | 64 (≈ 120 µM) | 32 (≈ 59.9 µM) | 32 (≈ 59.9 µM) | 32 (≈ 59.9 µM) | 64 (≈ 120 µM) | 32 (≈ 59.9 µM) | 64 (≈ 120 µM) |
| Cc1cc(=O)oc2cc(OCCCCn3cncn3)ccc12.Cl | 8 | 2 | 2 | 8 | 2 | 4 | 2 | 16 | 16 | 8 | 4 |
| Cc1cc(=O)oc2cc(OCc3ccc(Cn4cncn4)cc3)ccc12.Cl | 16 | 8 | 8 | 16 | 8 | 16 | 8 | 16 | 16 | 16 | 16 |
| Cc1cc(=O)oc2cc(OCCCCn3cncn3)cc(OCCCCn3cncn3)c12.Cl | 2 | 1 | 1 | 2 | 1 | 2 | 1 | 1 | 1 | 2 | 1 |
| Cc1cc(=O)oc2cc(OCc3ccc(Cn4cncn4)cc3)cc(OCc3ccc(Cn4cncn4)cc3)c12.Cl | 16 | 16 | 8 | 16 | 16 | 16 | 8 | 16 | 16 | 16 | 8 |
| Cc1cc(=O)oc2cc(OCCCCOc3ccc4c(C)cc(=O)oc4c3)ccc12 | 512 (≈ 1260 µM) | 128 (≈ 315 µM) | 128 (≈ 315 µM) | 512 (≈ 1260 µM) | 128 (≈ 315 µM) | 256 (≈ 630 µM) | 512 (≈ 1260 µM) | 256 (≈ 630 µM) | 512 (≈ 1260 µM) | 256 (≈ 630 µM) | 256 (≈ 630 µM) |
| Cc1cc(=O)oc2cc(OCCCCCOc3ccc4c(C)cc(=O)oc4c3)ccc12 | 512 (≈ 1220 µM) | 256 (≈ 609 µM) | 128 (≈ 304 µM) | 256 (≈ 609 µM) | 128 (≈ 304 µM) | 256 (≈ 609 µM) | 512 (≈ 1220 µM) | 512 (≈ 1220 µM) | 512 (≈ 1220 µM) | 512 (≈ 1220 µM) | 256 (≈ 609 µM) |
| Cc1cc(=O)oc2cc(OCCCCCCOc3ccc4c(C)cc(=O)oc4c3)ccc12 | 512 (≈ 1180 µM) | 128 (≈ 295 µM) | 256 (≈ 589 µM) | 512 (≈ 1180 µM) | 128 (≈ 295 µM) | 256 (≈ 589 µM) | 512 (≈ 1180 µM) | 512 (≈ 1180 µM) | 512 (≈ 1180 µM) | 256 (≈ 589 µM) | 256 (≈ 589 µM) |
| Cc1cc(=O)oc2cc(OCc3ccc(COc4ccc5c(C)cc(=O)oc5c4)cc3)ccc12 | > 512 | > 512 | > 512 | > 512 | > 512 | 512 (≈ 1130 µM) | > 512 | > 512 | > 512 | > 512 | > 512 |
| Cc1cc(=O)oc2cc(O)cc(O)c12 [5,7-DIHYDROXY-4-METHYLCOUMARIN] | 256 (≈ 1330 µM) | 64 (≈ 333 µM) | 32 (≈ 167 µM) | 64 (≈ 333 µM) | 64 (≈ 333 µM) | 256 (≈ 1330 µM) | 64 (≈ 333 µM) | 256 (≈ 1330 µM) | 256 (≈ 1330 µM) | 128 (≈ 666 µM) | 128 (≈ 666 µM) |
| O=C(N[C@H](CO)[C@H](O)c1ccc([N+](=O)[O-])cc1)C(Cl)Cl [CHLORAMPHENICOL] | – | 8 (≈ 24.8 µM) | 4 (≈ 12.4 µM) | 16 (≈ 49.5 µM) | ≤ 4 | – | – | 4 (≈ 12.4 µM) | 4 (≈ 12.4 µM) | 8 (≈ 24.8 µM) | 8 (≈ 24.8 µM) |
| CCn1cc(C(=O)O)c(=O)c2cc(F)c(N3CCNCC3)nc21 [ENOXACIN] | – | 1 (≈ 3.12 µM) | 1 (≈ 3.12 µM) | 4 (≈ 12.5 µM) | ≤ 1 | – | – | 2 (≈ 6.24 µM) | 1 (≈ 3.12 µM) | 1 (≈ 3.12 µM) | 1 (≈ 3.12 µM) |
| OC(Cn1cncn1)(Cn1cncn1)c1ccc(F)cc1F [FLUCONAZOLE] | 128 (≈ 418 µM) | – | – | – | – | 2 (≈ 6.53 µM) | 1 (≈ 3.27 µM) | – | – | – | – |
| Cc1cc(=O)oc2cc(O)ccc12 [HYMECROMONE] | 128 (≈ 727 µM) | 32 (≈ 182 µM) | 32 (≈ 182 µM) | 64 (≈ 363 µM) | 32 (≈ 182 µM) | 128 (≈ 727 µM) | 64 (≈ 363 µM) | 128 (≈ 727 µM) | 512 (≈ 2910 µM) | 256 (≈ 1450 µM) | 128 (≈ 727 µM) |

Source: ChEMBL document CHEMBL1667774, “Synthesis and evaluation of a class of new coumarin triazole derivatives as potential antimicrobial agents” (2011)
